Cardio protect: protects H9c2 cardiomyocytes from peroxide injury. 0.63% of 360,000 active. H2O2 injury protection, ATPLite, 2 h. protection from H2O2 cell death, % at 20 µM;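 active means compounds giving at least 50% protection of heart cells from peroxide-induced death in the single-dose screen, raw or plate-pattern-corrected value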;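 further: 0% = DMSO wells with peroxide and 100% = DMSO wells without peroxide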
GRIN3A LBD mod: NR3A (human) ligand-binding domain modulation; NR3A LBD differential scanning fluorimetry, Tm shift; 0% = protein alone, 100% = glycine-bound protein; Tm shift relative to glycine control, % at 25 µM; 2.5% of 340,000 active; AID 1259313;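 active means melting temperature shift of at least 10% of the positive control shift, at one fixed dose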
SENP1 inh: SENP1 (human) catalytic domain inhibition. Q9P0U3. recombinant SENP1 catalytic domain, CyPet-SUMO1-YPet FRET cleavage. inhibition, % at 10 µM. 0.21% of 360,000 active;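 active means inhibition at least 30% at 10 µM, raw YFP signal under a set limit, fluorescence ratio 0.5 to 1.5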;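 further: 0% = enzyme with DMSO and 100% = no enzyme wells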
Target sequence (Q9P0U3 419-644 limits assumed): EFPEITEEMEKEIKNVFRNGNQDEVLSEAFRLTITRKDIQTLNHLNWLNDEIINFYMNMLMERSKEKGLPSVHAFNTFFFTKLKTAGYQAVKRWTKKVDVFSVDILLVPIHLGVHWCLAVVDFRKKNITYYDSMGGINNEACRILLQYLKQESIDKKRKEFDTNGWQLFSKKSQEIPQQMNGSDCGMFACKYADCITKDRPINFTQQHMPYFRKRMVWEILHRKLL
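material = recombinant human SENP1 catalytic domain, His6-tagged | quantity = 20 pM enzyme | reagent = 25 nM SUMO1 FRET substrate | compound dosing = 10 µM single point, 0.5% DMSO | timing = 50 min enzyme reaction, room temperature, light-protected | detection = FRET, CFP and YFP emission | control set = no-enzyme low, enzyme-DMSO high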
hiPSC survival: hiPSC single-cell survival enhancement; ATPlite luminescence; 100% = ROCK inhibitor wells, 0% = DMSO; survival enhancement, % at 20 µM; 0.044% of 360,000 active; AID 602274; in the data active means survival enhancement above about 18%;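 further: cells exposed to compounds for 16 hours before the ATP read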
Arrestin-AP2 inh: inhibitors of human beta-arrestin and AP2 interaction. 0.31% of 340,000 active. inhibition, % at 10 µM. FITC-arrestin peptide / GST-AP2 beads, flow cytometry; AP2 beta2 appendage carries R879A mutation;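 active means inhibition above a set limit, near 3 SD of compounds lacking own fluorescence, cut at about 54% in these data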;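 further: plate controls were DMSO wells for no effect and 5 µM unlabelled arrestin peptide for full effect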
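Material – GST-tagged AP2 beta2-adaptin appendage (R879A) on 4 µm glutathione beads · Probe or stimulus – fluorescein-tagged arrestin peptide at 50 nM final · Timing – 12 min plus 1 h, RT · Detection – bead flow cytometry, FITC channel · Read-out basis – inhibition as reduced fluorescein signal on beads, percent · Medium – PBS plus Tween 20 (0.05%) and BSA (0.1%)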
FAS-TE inh: FAS thioesterase (human) inhibition. P49327. recombinant FAS-TE, OMFH fluorogenic substrate, fluorescence endpoint. inhibition, % at 15 µM. 0.67% of 360,000 active;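 active means compounds whose normalised, plate-corrected inhibition of enzyme fluorescence in the single-dose primary screen is 50% or more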;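 further: 0% = DMSO with enzyme and 100% = substrate without enzyme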
SENP1 conf: confirmation of human SENP1 SUMO protease inhibitors. shares compounds with SENP1 inh. recombinant SENP1, CyPet-SUMO1-YPet FRET cleavage. inhibition, % at 10 µM. 34% of 520 active; in the data active means inhibition mostly above about 35%, no sharp cut-off; inactive means mostly below about 32%;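 further: 0% = enzyme with DMSO and 100% = no enzyme control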
SENP1 kin conf: SENP1 (human) inhibition, kinetic confirmation; shares compounds with SENP1 inh; recombinant SENP1, CyPet-SUMO1-YPet FRET kinetic cleavage; inhibition, % at 10 µM; 26% of 520 active; AID 651690; in the data active means inhibition mostly above about 32%, no sharp cut-off; inactive means mostly below about 29%;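 further: 0% = DMSO with enzyme and 100% = no enzyme substrate only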
The depositor's hits bear a star; · = no result given. The list is not random: actives were taken first. Their share in the collection is about 4%.

SMILES	Cardio protect	GRIN3A LBD mod	SENP1 inh	hiPSC survival	Arrestin-AP2 inh	FAS-TE inh	SENP1 conf	SENP1 kin conf
N#Cc1ccc(-c2nc3ccc(Br)cn3c2Cc2ccccc2C(F)(F)F)cc1	-4	·	45*	-2	·	15	44*	36*
O=C(N/N=C\c1ccncc1)c1ccc(Br)s1	9	-9	4	0	-12	2	·	·
O=[N+]([O-])c1ccccc1NCCNc1ncc(C(F)(F)F)cc1Cl	-14	-22	3	-1	-4	19	·	·
CCOC(=O)C1=C[C@@H](C2CCCC2)N(S(=O)(=O)c2ccc([N+](=O)[O-])cc2)[C@H]1c1ccccc1	-7	·	3	0	·	31	·	·
Cc1cc(C)n2c(Nc3c(C)cccc3C)c(-c3ccccn3)nc2n1	·	·	63*	0	·	-19	29	16
CCOC(=O)c1c(=O)n(O)c2ccc(C)cc2[n+]1[O-]	16	0	47*	14	1	-14	10	9
CC(=O)Oc1ccc(C(=O)Cc2ccc3ccccc3n2)c(O)c1C	-4	12*	49*	-2	19	13	25	19
COc1ccc([C@@H]2CC(=O)[C@@H]3CN(S(=O)(=O)c4ccc(C)cc4)[C@H](c4cccc(Cl)c4)C[C@@H]3N2S(=O)(=O)c2ccccc2)cc1	1	·	0	-1	·	28	·	·
COc1cc(/C=N/n2c(SC)nnc(C(C)(C)C)c2=O)ccc1O	-4	4	52*	-1	-8	-5	12	8
Cc1cc(NC(=O)Cc2ccccc2)nc2c1c(=O)oc1ccccc12	-1	2	-20	-1	5	3	·	·
CCCN(CC(=O)Nc1ccccc1C)C(=O)CCN1C(=O)c2cccc([N+](=O)[O-])c2C1=O	-2	-2	38*	0	-3	3	19	20
Cc1c(N2C(=O)/C(=C/c3ccc(N(C)C)cc3)N(C)C2=S)c(=O)n(-c2ccccc2)n1C	-5	-1	67*	-3	40	-27	55*	38*
C=CCOCCN1C(=O)C2C(c3ccccc3)C=CC(c3ccccc3)C2C1=O (centres undefined)	6	-2	66*	-1	32	4	76*	61*
Cc1ccc(Cl)cc1-c1cc(C(=O)Nc2ccc(F)cc2)[nH]n1	-24	·	2	-1	·	15	·	·
COc1cc(/C=C2\C(=O)N(c3ccc(NC(C)=O)cc3)N=C2c2ccccc2)ccc1O	-8	3	2	2	11	-2	·	·
CCOC(=O)[C@]12CCCC=C1N(Cc1ccccc1)C(=O)[C@H](CC(=O)N1CCC(c3ccccc3)CC1)C2	·	·	-1	·	·	·	·	·
CCOC(=O)c1ccc(NCn2c(=O)oc3ccccc32)cc1	-4	0	54*	4	22	-26	19	14
O=C(NCc1cccc(C(F)(F)F)c1)c1csc([C@H]2C[C@H](O)[C@@H](CO)O2)n1	1	·	2	2	·	-3	·	·
O=C(Nn1c(C2CCCCC2)nc2ccccc2c1=O)c1cc(Cl)ccc1[N+](=O)[O-]	-1	-4	1	0	1	12	·	·
COc1cccc(-c2nc3nc(C)cc(C)n3c2Nc2c(C)cccc2C)c1	·	·	64*	-1	·	-8	36*	20
COC12CC(=O)C(C(C)=O)=C(O)C1(C)c1c(O)c(C)c(O)c(C(C)=O)c1O2 (centres undefined)	-7	·	33*	0	·	-6	32	18

High-throughput results from PubChem BioAssay.
